Drawing on ChEMBL document CHEMBL1144735, “Design, synthesis, and evaluation of trifluoromethyl ketones as inhibitors of SARS-CoV 3CL protease” (Bioorg Med Chem, 2008), this text covers IC50 for 8 compounds.

In this experiment the target is Replicase polyprotein 1a (Severe acute respiratory syndrome-related coronavirus, UniProt P0C6U8). The experiment in a line: Inhibition of SARS-CoV 3CL protease. An outline of the steps:
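Purified SARS-CoV 3CL protease (50 nM) with 6 μM fluorogenic substrate peptide in 20 mM Bis–Tris pH 7.0 at 25 °C. Initial velocities were read across inhibitor concentrations and fitted for IC50.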

In turn, `C[C@H](NC(=O)[C@@H](N)CCC(=O)O)C(=O)NCC(=O)C(F)(F)F` gave an IC50 of 50 µM. The same measure for `CCCCCCCCCC(=O)N[C@@H](CC(C)C)C(=O)NC(Cc1ccccc1)C(=O)C(F)(F)F` (mixture of isomers): 50 µM; for `CCCCCCCCC(=O)N[C@@H](CC(C)C)C(=O)NC(Cc1ccccc1)C(=O)C(F)(F)F` (stereo partly drawn): > 50 µM; for `CC(C)C[C@H](NC(=O)OC(C)(C)C)C(=O)NC(C)C(=O)C(F)(F)F` (mixture of isomers): 40 µM. The same measure for `O=C(N[C@@H](Cc1ccccc1)C(=O)NC(Cc1ccccc1)C(=O)C(F)(F)F)OCc1ccccc1` (mixture of isomers): 20 µM.

In the case of `CC(C)C[C@H](NC(=O)[C@@H](NC(=O)[C@H](C)NC(=O)OCc1ccccc1)C(C)C)C(=O)N[C@@H](Cc1ccccc1)C(=O)C(F)(F)F` (mixture of isomers), the IC50 is 10 µM.

`C[C@H](NC(=O)[C@H](CCC(=O)OC(C)(C)C)NC(=O)OC(C)(C)C)C(=O)NCC(=O)C(F)(F)F`: it took 40 µM to reach half-maximal inhibition (IC50).

`CC(C)C[C@H](NC(=O)OCc1ccccc1)C(=O)NC(Cc1ccccc1)C(=O)C(F)(F)F` (mixture of isomers) had an IC50 of 15 µM.

As usually defined, the IC50 is the point on the concentration scale where inhibition reaches its midpoint. Low readings indicate greater potency in that assay, high ones weaker potency in that assay.
